Screening results deposited in PubChem by several laboratories.
Rows were chosen to be rich in hits. Some 0.74% of all compounds tested hit in one or more screens of this group.
RGS7-Gao: modulates binding of RGS7 to human Galphao; binding response (% of control), % at 10 µM; P09471; Multiplexed bead flow cytometry; actives lie on both sides; 220,000 compounds, 0.35% hits; AID 1439; in the data active = binding response below about 49% or above about 150%; inconclusive = no clear call, values can overlap the other calls; inactive = in between;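 also: fluorescent Galphao held in activated GDP-AlF4 state binding bead-coupled RGS7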
Target sequence (P09471 whole entry, looked up): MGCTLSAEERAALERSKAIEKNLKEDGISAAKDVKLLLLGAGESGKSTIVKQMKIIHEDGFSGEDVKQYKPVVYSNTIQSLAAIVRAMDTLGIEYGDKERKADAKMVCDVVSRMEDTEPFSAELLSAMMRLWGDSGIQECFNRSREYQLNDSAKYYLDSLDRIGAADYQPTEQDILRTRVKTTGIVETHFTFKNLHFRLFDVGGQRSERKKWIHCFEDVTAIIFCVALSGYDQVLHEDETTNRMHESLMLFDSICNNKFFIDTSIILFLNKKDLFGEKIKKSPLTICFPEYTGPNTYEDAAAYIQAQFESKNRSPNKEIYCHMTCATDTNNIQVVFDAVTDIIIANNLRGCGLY
Calb biofilm kill: mixtures killing C. albicans biofilm; C. albicans biofilm persisters + clotrimazole, fluorescence viability; primary screen in compound mixtures of four per well; inhibition, % at 7.6 µM; 120,000 compounds, 0.02% hits;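 active = inhibition above 30.3% in the primary screen of four-compound pools, then above 30% when the compound was retested; inconclusive = passed the primary limit but could not be retested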;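 also: compounds exposed to preformed 24 h biofilms for 48 h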
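Test system: C. albicans CAF4-2 wild-type biofilms; buffer or medium: RPMI/MOPS medium, pH 7.0; schedule: 24 h biofilm formation, then 48 h compound exposure, 37 °C; detection: Alamar Blue fluorescence; measure: percent inhibition of biofilm viability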
RGS4-Gao reg: human RGS4-Galphao interaction regulation. Multiplexed bead flow cytometry, RGS4-Galphao binding; actives lie on both sides. binding response (% of control), % at 10 µM. 220,000 compounds, 0.33% hits; in the data active = binding response below about 49% or above about 150%; inactive = in between;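 also: fluorescent Galphao activated with aluminum fluoride binding bead-coupled RGS4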
RGS8-Gao reg: human RGS8-Galphao interaction regulation; multiplexed bead flow cytometry, RGS8-Galphao binding; actives lie on both sides; P09471; AID 1423; 220,000 compounds, 0.34% hits; response (percent of control binding), % at 10 µM; in the data active = response below about 60% or above about 140%; inactive = in between;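 also: Galphao activated as the GDP aluminium fluoride complex binding bead-coupled RGS8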
RGS16-Gao HTS: RGS16-Galphao interaction regulator (human); O15492+P09471; AID 1441; 220,000 compounds, 0.38% hits; binding response (% of control), % at 10 µM; bead-based flow cytometry RGS16-Galphao binding, fluorescence; actives lie on both sides;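 also: Galphao activated by GDP with aluminum fluoride before binding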
RGS4-Gao HTS: modulates binding between human RGS4 and Galphao | shares compounds with RGS16-Gao HTS | multiplexed bead flow cytometry, RGS–Galpha-o binding | AID 1504 | RGS4–Galpha-o binding response, % at 10 µM | 1,600 compounds, 99% hits;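 also: fluorescently labeled Galpha-o bound to GDP with aluminium fluoride binding biotinylated RGS beads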
Avidin counter: biotin-avidin bead binding disruption counter-screen; inhibition, % at 10 µM; 1,700 tested, under 10 active; AID 1783; shares compounds with RGS16-Gao HTS; streptavidin beads, fluorescein-biotin binding, flow cytometry;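 active = inhibition above 50%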;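 also: median green fluorescence of gated singlet beads compared with DMSO control wells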
RGS8-Gao single: RGS8-Galphao interaction regulation, single point confirmation; shares compounds with RGS16-Gao HTS; bead-based flow cytometry RGS8-Galphao binding, fluorescence; actives lie on both sides; binding response (% of control), % at 10 µM; 1,700 compounds, 3% hits; in the data active = binding response below about 72% or above about 130%; inactive = in between;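 also: Galphao activated as GDP AlF4 complex before binding bead RGS8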
RGS7-Gao confirm: confirmation of regulators of human RGS7-Galphao interaction | shares compounds with RGS16-Gao HTS | bead-based flow cytometry RGS7-Galphao binding; actives lie on both sides | response (percent of control binding), % at 10 µM | 1,700 compounds, 7.8% hits | AID 1837; in the data active = response below about 75% or above about 130%; inactive = in between;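 also: fluorescent Galphao activated with GDP and aluminum fluoride binding bead-coupled RGS7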
RGS16-Gao conf: RGS16-Galphao interaction regulation, single point confirmation; shares compounds with RGS16-Gao HTS; bead-based flow cytometry, RGS16-Galphao binding; actives lie on both sides; response (% of control binding), % at 10 µM; 1,700 compounds, 4% hits; AID 1838; in the data active = response below about 74% or above about 130%; inactive = in between;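 also: Galphao activated as the GDP aluminium fluoride complex binding bead-coupled RGS16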
RGS4-Gao single: RGS4-Galphao interaction regulation, single point confirmation | shares compounds with RGS16-Gao HTS | RGS4-Galphao binding, multiplexed bead flow cytometry; actives lie on both sides | binding response (% of control), % at 10 µM | 1,700 compounds, 4% hits | AID 1840; in the data active = binding response below about 74% or above about 130%; inactive = in between
RGS19-Gao conf: RGS19-Galphao interaction regulation, single point confirmation. shares compounds with RGS16-Gao HTS. bead-based flow cytometry RGS19-Galphao binding; actives lie on both sides. response (percent of control binding), % at 10 µM. 1,700 compounds, 5% hits. AID 1841; in the data active = response below about 50% or above about 160%; inactive = in between
Target sequence (P09471 whole entry, looked up): as above
Target sequence (P49795 whole entry, looked up): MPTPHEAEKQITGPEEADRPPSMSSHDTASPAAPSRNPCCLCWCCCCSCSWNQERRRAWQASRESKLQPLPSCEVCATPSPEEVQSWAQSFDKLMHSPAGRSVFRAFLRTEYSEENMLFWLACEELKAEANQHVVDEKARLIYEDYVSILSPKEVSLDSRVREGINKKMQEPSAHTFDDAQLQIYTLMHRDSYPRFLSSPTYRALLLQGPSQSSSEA
Large screens that a line does not name were inactive (follow-up assays come after a bar, where shown); [ ] = dose if it differs, or a comment. Unless noted, no rule for the calls is given here.

O=C(CCSc1nnc2ccc3ccccc3n12)Nc1ccc(F)cc1	none (no result: RGS7-Gao, Calb biofilm kill, RGS4-Gao reg, RGS8-Gao reg, RGS16-Gao HTS) | Avidin counter inactive | RGS8-Gao single inactive | RGS7-Gao confirm inactive | RGS16-Gao conf inactive | RGS4-Gao single inactive | RGS19-Gao conf inactive
CC(=O)c1ccc(N=Nc2ccc(N)cc2)cc1	RGS7-Gao inconclusive
Cc1ccc(NS(=O)(=O)c2ccc(C)c(C(=O)N3CCN(C)CC3)c2)cc1	RGS16-Gao HTS -37 (no result: Calb biofilm kill) | RGS4-Gao HTS 69 | Avidin counter inactive | RGS8-Gao single inactive | RGS7-Gao confirm inactive | RGS16-Gao conf inactive | RGS4-Gao single inactive | RGS19-Gao conf inactive
CCCCCn1c(CN(C)Cc2ccccc2)nc2c1c(=O)n(C)c(=O)n2C	RGS16-Gao HTS 238[activator] (no result: Calb biofilm kill) | RGS4-Gao HTS 110 | Avidin counter inactive | RGS8-Gao single inactive | RGS7-Gao confirm inactive | RGS16-Gao conf inactive | RGS4-Gao single inactive | RGS19-Gao conf inactive
C=CCn1c(COc2ccccc2)nnc1SCC(=O)Nc1ccc(S(N)(=O)=O)cc1	none (no result: Calb biofilm kill)
COc1cccc(-n2c(C)nc3cc(C(=O)O)ccc32)c1	RGS7-Gao 160[activator], RGS4-Gao reg 158[activator] (no result: Calb biofilm kill, RGS16-Gao HTS) | Avidin counter inactive | RGS8-Gao single inactive | RGS7-Gao confirm inactive | RGS16-Gao conf inactive | RGS4-Gao single inactive | RGS19-Gao conf inactive
O=C(CCn1c(=S)oc2ccccc21)Nc1cccc(O)c1	RGS7-Gao 9.9, RGS4-Gao reg 22, RGS8-Gao reg 15, RGS16-Gao HTS 12 | Avidin counter inactive | RGS8-Gao single inactive | RGS7-Gao confirm inactive | RGS16-Gao conf inactive | RGS4-Gao single inactive | RGS19-Gao conf inactive
Cn1c(COc2ccccc2)nnc1SCC(=O)Nc1ccc(S(N)(=O)=O)cc1	none (no result: RGS7-Gao, Calb biofilm kill, RGS4-Gao reg, RGS8-Gao reg, RGS16-Gao HTS) | Avidin counter inactive | RGS8-Gao single inactive | RGS7-Gao confirm inactive | RGS16-Gao conf inactive | RGS4-Gao single inactive | RGS19-Gao conf inactive
CC(=O)NNc1cc(N2CCOCC2)nc(N2CCOCC2)n1	RGS7-Gao inconclusive
O=C(c1ccccc1)c1c2c(cc3sc4ccccc4[n+]13)-c1cccc3cccc-2c13	RGS7-Gao 199[activator] | RGS4-Gao HTS 141 | Avidin counter inactive | RGS8-Gao single inactive | RGS7-Gao confirm inactive | RGS16-Gao conf inactive | RGS4-Gao single inactive | RGS19-Gao conf inactive
Cc1cccc(/C(N)=N/OC(=O)Cc2ccccc2)c1	none
CN(Cc1cn(C)nc1-c1ccccc1F)CC1CCN(Cc2ccccc2)CC1	RGS7-Gao inconclusive
Cc1ccc(CN2CCSc3ccc(C(=O)NCc4cccnc4)cc32)cc1	RGS7-Gao inconclusive
O=C(CN(Cc1ccccc1)S(=O)(=O)c1ccc2c(c1)OCCO2)Nc1ccc2c(c1)OCCO2	RGS7-Gao 261.0[activator], RGS4-Gao reg 184.4[activator] (no result: Calb biofilm kill) | Avidin counter inactive | RGS8-Gao single inactive | RGS7-Gao confirm inactive | RGS16-Gao conf inactive | RGS4-Gao single inactive | RGS19-Gao conf inactive
O=C(NNc1cc(N2CCOCC2)nc(N2CCOCC2)n1)c1ccc(Cl)cc1Cl	RGS7-Gao 12, RGS4-Gao reg 21, RGS8-Gao reg 23, RGS16-Gao HTS 10 | Avidin counter inactive | RGS8-Gao single inactive | RGS7-Gao confirm inactive | RGS16-Gao conf inactive | RGS4-Gao single inactive | RGS19-Gao conf inactive
Cc1ccc(NS(=O)(=O)c2ccc(C(=O)N3CCCN(C)CC3)cc2)cc1	none (no result: Calb biofilm kill)
COc1c(O)cc2oc(-c3ccc(O)cc3)cc(=O)c2c1O	RGS7-Gao inconclusive
CC(O)CNCc1ccccc1C(F)(F)F (stereo not drawn)	none
CS(=O)(=O)Nc1ccc(C(=O)NCCC2=CCCCC2)cc1	none (no result: RGS7-Gao, Calb biofilm kill, RGS4-Gao reg, RGS8-Gao reg, RGS16-Gao HTS) | Avidin counter inactive | RGS8-Gao single inactive | RGS7-Gao confirm inactive | RGS16-Gao conf inactive | RGS4-Gao single inactive | RGS19-Gao conf inactive
NC(N)=NC(=S)Nc1ccc(Cl)cc1	RGS7-Gao inconclusive
Cc1nc2cc(C(=O)OCC(=O)Nc3cccc(Cl)c3)ccc2n1-c1ccccc1	none
COc1cccc(CNc2ccccc2O)c1OCc1ccccc1F	RGS7-Gao inconclusive
Cc1ccc(CN(c2ccc(C(=O)Nc3cccnc3)cc2)S(C)(=O)=O)cc1	RGS7-Gao 16, RGS4-Gao reg -2.8, RGS8-Gao reg 32, RGS16-Gao HTS 4.8 (no result: Calb biofilm kill) | Avidin counter inactive | RGS8-Gao single inactive | RGS7-Gao confirm inactive | RGS16-Gao conf inactive | RGS4-Gao single inactive | RGS19-Gao conf inactive
COc1ccccc1N1CCN(S(=O)(=O)c2ccc3c4c(cccc24)C(=O)N3C)CC1	RGS7-Gao -3.9, RGS4-Gao reg -21.1, RGS8-Gao reg 15.6, RGS16-Gao HTS -18.9 (no result: Calb biofilm kill) | Avidin counter inactive | RGS8-Gao single inactive | RGS7-Gao confirm inactive | RGS16-Gao conf inactive | RGS4-Gao single inactive | RGS19-Gao conf inactive
CC1(C(=O)N/N=C/c2ccc([N+](=O)[O-])o2)CC1(Br)Br (stereo not drawn)	RGS16-Gao HTS 13 | RGS4-Gao HTS 88 | Avidin counter inactive | RGS8-Gao single inactive | RGS7-Gao confirm inactive | RGS16-Gao conf inactive | RGS4-Gao single inactive | RGS19-Gao conf inactive
COC(OC)c1ccnc(-c2ccc(OC(=O)c3cccs3)cc2)n1	RGS7-Gao inconclusive, RGS4-Gao reg 23, RGS8-Gao reg 15, RGS16-Gao HTS 13 | Avidin counter inactive | RGS8-Gao single inactive | RGS7-Gao confirm inactive | RGS16-Gao conf inactive | RGS4-Gao single inactive | RGS19-Gao conf inactive
CN1CCN(C(c2cccc(C(F)(F)F)c2)c2nnnn2Cc2ccccc2)CC1 (stereo not drawn)	RGS8-Gao reg 144[activator] (no result: Calb biofilm kill) | RGS4-Gao HTS 126 | Avidin counter inactive | RGS8-Gao single inactive | RGS7-Gao confirm inactive | RGS16-Gao conf inactive | RGS4-Gao single inactive | RGS19-Gao conf inactive
O=C1c2ccccc2C(=O)N1CCc1ccccn1	RGS8-Gao reg 153[activator] (no result: Calb biofilm kill) | RGS4-Gao HTS 127 | Avidin counter inactive | RGS8-Gao single inactive | RGS7-Gao confirm inactive | RGS16-Gao conf inactive | RGS4-Gao single inactive | RGS19-Gao conf inactive
CCS(=O)(=O)c1ccc2oc(Nc3cccc(OC)c3)nc2c1	RGS7-Gao inconclusive
Cc1c(NC(=S)NNC(=O)CCC(=O)O)c(=O)n(-c2ccccc2)n1C	RGS7-Gao inconclusive
COc1ccc(C(=O)c2ccc(OC)c(Br)c2)cc1Br	RGS16-Gao HTS 253.9[activator] | RGS4-Gao HTS 120.3 | Avidin counter inactive | RGS8-Gao single inactive | RGS7-Gao confirm inactive | RGS16-Gao conf inactive | RGS4-Gao single inactive | RGS19-Gao conf inactive
O=C(N/N=C/c1cc([N+](=O)[O-])ccc1O)c1cc(-c2ccccc2)nc2ccccc12	RGS7-Gao 42.5 | RGS4-Gao HTS 54.2 | Avidin counter inactive | RGS8-Gao single inactive | RGS7-Gao confirm inactive | RGS16-Gao conf inactive | RGS4-Gao single inactive | RGS19-Gao conf inactive
